Measurements published in ChEMBL document CHEMBL1122301, “Bioisosteric design of conformationally restricted pyridyltriazole histamine H2-receptor antagonists” (J Med Chem, 1983).
Values belong to the compound of their own block, whether it stands above or below them. The source made the active and inactive calls. No cut-off for these calls is given here.

What was measured:
[1] = Log distribution coefficient between 1-octanol and aqueous buffer at pH of 9.2.; format: physicochemical; conditions: 1-octanol/aqueous buffer, pH 9.2
Canis familiaris [2] = test: Acid antisecretory activity against pentagastrin-stimulated Heidenhain pouch dogs after intravenous administration; format: functional; conditions: Canis lupus familiaris, read-out: ID50 (the source's name)
Outline: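 Fasted, unanesthetized Heidenhain pouch dogs received a continuous pentagastrin infusion into a superficial leg vein at a near-maximal acid-stimulating dose. Gastric juice was collected at 30-min intervals, ten collections per dog. Acid was titrated on 1.0 mL to pH 7.4 with 0.1 N NaOH. Compound or vehicle was given iv at 90 min. ID50 came from linear regression of log dose on percent inhibition in n dogs.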

[3] = Log distribution coefficient between 1-octanol and aqueous buffer at pH of 7.4.; format: physicochemical; conditions: 1-octanol/aqueous buffer, pH 7.4
[4] = target: Histamine H2 receptor (Cavia porcellus) (UniProt P47747); test: Antagonistic activity against histamine H2 receptor from guinea pig atrium; format: functional, tissue-based; conditions: Cardiac atrium
Sequence of Histamine H2 receptor (Cavia porcellus) (P47747 whole entry): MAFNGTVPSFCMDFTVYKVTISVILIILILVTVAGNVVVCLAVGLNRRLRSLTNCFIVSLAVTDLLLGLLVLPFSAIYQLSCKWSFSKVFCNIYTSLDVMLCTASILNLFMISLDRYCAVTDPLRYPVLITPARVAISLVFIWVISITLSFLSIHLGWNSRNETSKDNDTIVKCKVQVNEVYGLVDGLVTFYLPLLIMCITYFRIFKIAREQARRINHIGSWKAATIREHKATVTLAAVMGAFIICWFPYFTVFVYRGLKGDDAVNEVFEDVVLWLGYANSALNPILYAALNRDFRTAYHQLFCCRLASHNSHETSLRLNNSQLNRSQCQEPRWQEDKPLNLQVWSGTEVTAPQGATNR

[5] = target: Histamine H1 receptor (Cavia porcellus) (UniProt P31389); test: Relative antagonistic activity against Histamine H1 receptor
Sequence of Histamine H1 receptor (Cavia porcellus) (P31389 whole entry): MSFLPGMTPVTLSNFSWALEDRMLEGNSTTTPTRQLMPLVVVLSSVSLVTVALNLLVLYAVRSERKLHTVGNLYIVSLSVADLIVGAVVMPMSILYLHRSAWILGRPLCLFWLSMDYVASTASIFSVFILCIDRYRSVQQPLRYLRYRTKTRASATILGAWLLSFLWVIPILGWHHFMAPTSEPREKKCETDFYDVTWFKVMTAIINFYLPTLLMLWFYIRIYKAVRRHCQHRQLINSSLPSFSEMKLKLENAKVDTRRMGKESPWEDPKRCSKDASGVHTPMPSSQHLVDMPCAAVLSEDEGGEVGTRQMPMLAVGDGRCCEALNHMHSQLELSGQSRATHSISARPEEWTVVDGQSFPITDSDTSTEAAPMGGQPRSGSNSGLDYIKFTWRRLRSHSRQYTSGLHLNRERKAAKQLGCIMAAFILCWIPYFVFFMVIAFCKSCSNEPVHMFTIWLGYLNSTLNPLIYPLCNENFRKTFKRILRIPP

Canis familiaris [6] = test: Acid antisecretory activity against pentagastrin-stimulated Heidenhain pouch dogs at a dose of 5 mg/kg after intravenous administration; format: functional, Canis lupus familiaris
Outline: (§1)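 Pentagastrin was infused iv into a leg vein of fasted, conscious Heidenhain pouch dogs to give near-maximal acid output. Juice was collected every 30 min, ten collections in all, and acid was titrated (1.0 mL to pH 7.4, 0.1 N NaOH). The single iv dose was given at 90 min. Percent inhibition was the lowest post-dose acid output compared with the mean output just before dosing.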

[7] = target: Histamine H2 receptor (Cavia porcellus) (UniProt P47747); test: Antagonistic activity against histamine H2 receptor from guinea pig atrium; activity KB (Dissociation Constant) is negative; format: functional, tissue-based; conditions: Cardiac atrium
Canis familiaris [8] = test: Acid antisecretory activity against pentagastrin-stimulated Heidenhain pouch dogs at a dose of 10 mg/kg after intravenous administration; format: functional, Canis lupus familiaris; outline: as §1
Canis familiaris [9] = test: Acid antisecretory activity against pentagastrin-stimulated Heidenhain pouch dogs at a dose of 25 mg/kg after intravenous administration; format: functional, Canis lupus familiaris; outline: as §1
Canis familiaris [10] = test: Acid antisecretory activity against pentagastrin-stimulated Heidenhain pouch dogs at a dose of 23 mg/kg after intravenous administration; format: functional, Canis lupus familiaris; outline: as §1
[11] = target: Histamine H1 receptor (Cavia porcellus) (UniProt P31389); test: Relative antagonistic activity against Histamine H1 receptor, NA is Inactive
[12] = Log distribution coefficient between 1-octanol and aqueous buffer at specified pH of 9.2.; conditions: 1-octanol/aqueous buffer, pH 9.2
[13] = pKa ([…] constant) value at a physiological pH of 7.4; format: physicochemical; conditions: pH 7.4
Outline: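 Ionisation constants taken as the observed pH1/2 from titration at 23 °C. The dihydrochloride salts were titrated in water, and the free bases in 1:1 methanol–water.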

- logD [1]: 0.97
- logD [3]: 1.13
- Kb [4]: 235 nM
Compound: CCNc1cc(-c2n[nH]c(N)n2)ccn1
- ED50 (Canis familiaris [2]): 0.87 mg/kg

- Relative activity [5]: > 1
Compound: c1ccc(CN(CC2=NCCN2)c2ccccc2)cc1

- KB [7]: inactive
Compound: Nc1n[nH]c(Cc2ccccn2)n1
- Max inhibition (Canis familiaris [6]): 18%
- Max inhibition (Canis familiaris [8]): 0%

- KB [7]: inactive
Compound: Nc1n[nH]c(-c2cccnc2)n1
- Max inhibition (Canis familiaris [8]): 22%
- Max inhibition (Canis familiaris [9]): 11%

- Relative activity [5]: 0.01
Compound: c1ccc(CN(CCc2c[nH]cn2)Cc2ccccc2)cc1

- logD [1]: -0.06
- logD [3]: 0.11
- Kb [4]: 2220 nM
Compound: Nc1cc(-c2n[nH]c(N)n2)ccn1
- ED50 (Canis familiaris [2]): 2.35 mg/kg

- KB [7]: inactive
Compound: Nc1n[nH]c(Cc2cccnc2)n1
- Max inhibition (Canis familiaris [8]): 0%

- Kb [4]: 41900 nM
Compound: Nc1n[nH]c(-c2ccncc2)n1
- Max inhibition (Canis familiaris [8]): 43%
- Max inhibition (Canis familiaris [10]): 73%

- KB [7]: inactive
Compound: Nc1n[nH]c(-c2ccccn2)n1
- Max inhibition (Canis familiaris [6]): 0%
- Max inhibition (Canis familiaris [8]): 0%

- Activity [11]: inactive
Compound: CN(C)CCN(Cc1ccccc1)Cc1ccccc1

Compound: CN/C(=N\CCSCc1nc[nH]c1C)NC#N [CIMETIDINE]
- logD [1]: 0.4
- logD [12]: 0.54
- ED50 (Canis familiaris [2]): 1.02 mg/kg
- pKa [13]: 7.02

- Relative activity [5]: 1
Compound: CN(C)CCN(Cc1ccccc1)c1ccccc1

- KB [7]: inactive
Compound: Nc1n[nH]c(Cc2ccncc2)n1
- Max inhibition (Canis familiaris [8]): 26%
- Max inhibition (Canis familiaris [9]): 30%

- Relative activity [5]: > 0.5
Compound: c1ccc(CN(Cc2c[nH]cn2)c2ccccc2)cc1
